Assay results gathered from unrelated publications.
Each line is one published result; the experiments were not run side by side.
Target: Receptor tyrosine-protein kinase erbB-4 (ERBB4, Homo sapiens, UniProt Q15303)

| SMILES | assay | conditions | quantity | value |
| --- | --- | --- | --- | --- |
| O=C(Nc1nccs1)C(c1cc(F)ccc1O)N1Cc2ccccc2C1=O (stereo not drawn) | enzyme activity, inhibitor | 1 µM | inhibition | 16% |
| CCCOc1ccc([C@@H]2[C@@H](C(=O)O)[C@H](c3ccc4c(c3)OCO4)CN2CC(=O)Nc2c(CC)cccc2CC)cc1 | cell-free assay, competition with immobilised ligand | 1 µM | remaining binding | 100% |
| Cc1cnc(NC2CCOCC2)nc1-n1cnc(C(=O)NC(CN)c2cc(F)cc(Cl)c2)c1 (stereo not drawn) | enzyme activity, inhibitor, radiometric | 1 µM | remaining activity | 108% |
| Cc1cc(C)c(-n2ccn3nc(-c4cccnc4)cc23)cc1NC(=O)c1cc(C#N)cc(S(F)(F)(F)(F)F)c1 | cell-free assay, competition with immobilised ligand | 0.1 µM | remaining binding | 96.3% |
| Cn1c(=O)n(-c2ccc(C(C)(C)C#N)cc2)c2c3cc(-c4cnc5ccccc5c4)ccc3ncc21 | enzyme activity, inhibitor | 10 µM | remaining activity | 117% |
| O=C(O)[C@H]1[C@H](Cn2nnc3ccccc3c2=O)CC[C@@H]1C(=O)c1ccc(OCCC2CCOCC2)cc1 | cell-free assay, competition with immobilised ligand | 1 µM | remaining binding | 89% |
| CCCS(=O)(=O)Nc1ccc(F)c(C(=O)c2c[nH]c3ncc(-c4ccc(Cl)cc4)cc23)c1F | enzyme activity, inhibitor | 1 µM | inhibition | < 10% |
| CNC(=O)c1cc(Oc2ccc(NC(=O)Nc3ccc(Cl)c(C(F)(F)F)c3)cc2)ccn1 | enzyme activity, inhibitor | 0.3 µM | inhibition | -7% |
| COc1cc2nccc(Oc3ccc(NC(=O)c4c5n(n(-c6ccc(F)cc6)c4=O)CCCC5)cc3)c2cc1OC | enzyme activity, inhibitor | 0.1 µM | inhibition | -17% |
| COc1cc2c(N3CCN(C(=O)Nc4ccc(OC(C)C)cc4)CC3)ncnc2cc1OCCCN1CCCCC1 | cell-free assay | 0.5 µM | remaining signal | 97.3% |
| CC(C)CC(=O)N1CCc2nc(-c3ccc(Br)cc3)nc(N(C)Cc3ccccc3)c2C1 | cell-free assay, competition with immobilised ligand | 0.1 µM | remaining binding | 94% |
| Cc1ccc(C(=O)Nc2ccc(CN3CCN(C)CC3)c(C(F)(F)F)c2)cc1C#Cc1cnc2cccnn12 | enzyme activity, inhibitor | 23.5 nM | remaining activity | 57% |
| CN(C)c1ncnc(-c2ccc3nc(Nc4cc(CN5CCN(C(=O)CC(F)(F)F)CC5)ccn4)[nH]c3c2)c1Cl | cell-free assay, competition with immobilised ligand | 1 µM | remaining binding | 99% |
| Cc1ccc(NC(=O)c2ccc(CN3CCN(C)CC3)cc2)cc1Nc1nc(-c2cccnc2)cs1 | cell-free assay | 0.5 µM | remaining signal | 93.5% |
| Cc1ccc(NC(=O)c2ccc(C)c(C(F)(F)F)c2)cc1C#Cc1nn(C2CCC(O)CC2)c2ncnc(N)c12 (stereo not drawn) | cell-free assay | 10 µM | remaining signal | -3% |
| CCN(CC)CCNC(=O)c1c(C)[nH]c(/C=C2\C(=O)Nc3ccc(F)cc32)c1C | cell-free assay | 0.5 µM | remaining signal | 94.8% |
| COc1cc(Nc2cnc(C#N)c(O[C@H](C)CN(C)C)n2)ncc1-c1cnn(C)c1 | enzyme activity, inhibitor, radiometric | 1 µM | remaining activity | 101% |
| CCN(CC)c1ccc(C2=NNC(=O)CC2C)cc1[N+](=O)[O-] (stereo not drawn) | enzyme activity, inhibitor | 10 µM | remaining activity | 94% |
